Screens: PubChem, Broad Institute
AF4-AF9 inh: inhibitors of human MLL-AF4/AF9 interaction; P42568; inhibition, % at 10 µM; AlphaScreen, biotin-AF4 peptide binding to FLAG-AF9; AID 651704; actives 0.47% (n = 350,000);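 active = every replicate reaching a set inhibition limit, whatever the replicate mean, cut at about 25% in these data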
S100A4 inh HTS: S100A4-myosin IIA interaction inhibition; S100A4/TAMRA-MyoIIA peptide fluorescence polarization; AID 652163; inhibition, % at 10.7 µM; actives 0.14% (n = 360,000);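 active = mean inhibition of at least 70% across replicates, with every replicate also reaching that level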
Target sequence (P26447 whole entry, looked up): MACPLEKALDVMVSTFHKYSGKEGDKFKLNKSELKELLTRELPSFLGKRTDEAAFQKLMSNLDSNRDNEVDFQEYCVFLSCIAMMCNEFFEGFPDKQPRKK
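System – human S100A4 monomer protein, biochemical binding assay · Buffer or medium – Calcium-containing HEPES buffer, pH 7.2 · Timing – 5 min between mix addition and reading · Also added – TAMRA-labelled myosin IIA heavy-chain peptide probe, 5 nM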
Ecoli rRNA inh: inhibitors of bacterial rRNA selective over humanized ribosomes | E. coli WT GFP vs humanized-ribosome RFP mutants, fluorescence, 24 h; active compounds read low; DMSO median 0, no signal -100 | GFP signal change (wild-type ribosome), % (concentration not given with the values) | actives 1.6% (n = 350,000) | AID 720706;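 active = significant combined selectivity score with lowered wild-type GFP, culture density cut under 30%, mutant RFP and density less affected; inactive = any of these conditions unmet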
E-selectin induc: induces E-selectin expression in human endothelial cells; P16581; HUVEC E-selectin immunofluorescence imaging; normalized: neutral wells 0, TNF-alpha wells 100; activation, % at 7.58 µM; actives 0.37% (n = 260,000);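 active = mean E-selectin-positive cell signal at least 10% of the positive control, reached in at least 60% of replicates, without over 20% cell loss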
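Test system: HUVEC | Signal: Immunofluorescence imaging | Read-out: Percent E-selectin-positive cells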
ERAP1 HTS inh: blocks human ERAP1 aminopeptidase activity | Q9NZ08 | recombinant ERAP1, Leu-AMC fluorescence, 60 min | inhibition, % at 10.7 µM | AID 652197 | actives 0.15% (n = 340,000);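 active = mean replicate inhibition of at least 30%, or all replicates individually reaching that 30% level; inactive = mean below 30% and not every replicate reaching it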
SIRT5 inh: sirtuin-5 (human) deacylase inhibition | Purified SirT5, succinyl-peptide AMC, trypsin-coupled fluorescence | Q9NXA8 | actives 1.1% (n = 330,000) | inhibition, % at 15 µM; in the data active = inhibition above about 15%
Target sequence (Q9NXA8 whole entry, looked up): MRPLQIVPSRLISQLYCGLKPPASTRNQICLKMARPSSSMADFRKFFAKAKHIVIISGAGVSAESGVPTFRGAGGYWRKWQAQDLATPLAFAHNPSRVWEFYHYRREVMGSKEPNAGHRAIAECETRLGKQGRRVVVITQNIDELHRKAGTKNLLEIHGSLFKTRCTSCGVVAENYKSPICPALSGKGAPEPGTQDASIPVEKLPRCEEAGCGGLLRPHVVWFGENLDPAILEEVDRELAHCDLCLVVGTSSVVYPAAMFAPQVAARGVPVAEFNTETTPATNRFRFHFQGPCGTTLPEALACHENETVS
Large screens that a line does not name were inactive; ! = a repeat was not active. Shown are actives, neighbours in structure and some others; about 3.4% of the full set was active somewhere.

OC[C@H]1[C@H](c2ccc(-c3ccc(F)cc3)cc2)[C@@H]2CN(Cc3ccncc3)CCCCN12	Ecoli rRNA inh -19
CCN(CC)CCNC(=O)CCN1N=C(c2ccccc2)CCC1=O	SIRT5 inh 25.9
C[C@H](CO)N1C[C@H](C)[C@@H](CN(C)Cc2ccc(-c3ccccc3)cc2)Oc2ccc(NS(=O)(=O)c3ccccc3)cc2C1=O	none
C[C@@H]1CN([C@H](C)CO)C(=O)c2cccc(NS(=O)(=O)c3ccccc3)c2O[C@@H]1CN(C)Cc1ccc(-c2ccccc2)cc1	none
C[C@H]1CN([C@@H](C)CO)C(=O)c2cccc(NC(=O)C3CCCCC3)c2O[C@H]1CN(C)S(=O)(=O)c1ccc(Cl)cc1	none (no result: AF4-AF9 inh, S100A4 inh HTS, ERAP1 HTS inh, SIRT5 inh)
COc1cc(C)c(NC(=O)c2cc(C3CC3)nc3c2cnn3C(C)C)cc1OC	none (no result: Ecoli rRNA inh, E-selectin induc)
COc1ccc(NC(=O)N(C)C[C@@H]2OCCCC[C@H](C)Oc3ccc(NS(=O)(=O)c4cn(C)cn4)cc3C(=O)N([C@H](C)CO)C[C@H]2C)cc1	none
CCN(c1ccccc1)S(=O)(=O)c1ccc(OC)c(NC(=O)Cc2ccc(F)cc2)c1	SIRT5 inh 61
Cc1cc2ccccn2c1C(=O)c1cc([N+](=O)[O-])cc([N+](=O)[O-])c1	AF4-AF9 inh 33 (no result: E-selectin induc)
Cc1ccc(NC(=O)c2ncn(CCCN3CCN(c4ccccn4)CC3)n2)cc1C	Ecoli rRNA inh -22 (no result: ERAP1 HTS inh)
CC1CC(C)(C)NC(=S)N1CCCC(=O)Nc1ccc(Br)cc1 (centres undefined)	Ecoli rRNA inh -37
O=C(N=C1SC2CS(=O)(=O)CC2N1c1ccc(F)cc1F)C1CC1 (centres undefined)	SIRT5 inh 17 (no result: E-selectin induc)
CN1CCN(C(=O)C[C@@H]2CC[C@@H]3[C@@H](COc4ccc(NC(=O)c5cccs5)cc4C(=O)N3C)O2)CC1	none (no result: AF4-AF9 inh, S100A4 inh HTS, E-selectin induc, ERAP1 HTS inh, SIRT5 inh)
O[C@H]1C[C@H](c2ccccc2)N(Cc2cccs2)C[C@@H]1n1cc(-c2ccc(F)cc2)nn1	SIRT5 inh 16
Cc1ccccc1NC(=S)N1CCN(C(=O)c2ccco2)CC1	none
CCC(=O)N1C[C@@H](C)[C@@H](OC)CN(C)C(=O)c2cc(NS(C)(=O)=O)ccc2OC[C@H]1C	none
COc1ccccc1/C=C/c1ccc2cccc(O)c2n1	AF4-AF9 inh 27
COc1ccc(NC(=O)N(C)C[C@H]2Oc3ccc(NS(C)(=O)=O)cc3CC(=O)N([C@@H](C)CO)C[C@@H]2C)cc1	none
COc1ccc(CNc2nc(SCC(=O)NCc3ccco3)nc3ccccc23)cc1	Ecoli rRNA inh -30.8 (no result: E-selectin induc)
CCOC(=O)C1=CCN(S(=O)(=O)c2ccc(C)cc2)[C@H]1c1ccccc1Cl	Ecoli rRNA inh -28.6
CCCCNc1nc(N)ncc1[N+](=O)[O-]	SIRT5 inh 30.0
O=C(C[C@@H]1C/C=C\C[C@@H](Cc2ccc(F)cc2)C(=O)OC[C@H]2CCCN2C1=O)N[C@H](CO)Cc1ccccc1	Ecoli rRNA inh -18.2 (no result: ERAP1 HTS inh)
COc1cc(CCC(=O)N2CCN(c3ccccc3)CC2)cc(OC)c1OC	SIRT5 inh 29
CN(Cc1cn(-c2ccccc2)nc1-c1ccc2c(c1)OCO2)Cc1nccn1C	AF4-AF9 inh 33.5 (no result: E-selectin induc)
COc1ccc(CN(C)C[C@H]2Oc3ccc(N(C)C)cc3CC(=O)N([C@H](C)CO)C[C@H]2C)cc1	E-selectin induc inconclusive
C[C@@H]1CN([C@H](C)CO)C(=O)c2cc(C#CC3(O)CCCC3)cnc2O[C@@H]1CN(C)S(=O)(=O)c1ccccc1	none
C[C@H](CO)N1C[C@H](C)[C@@H](CN(C)S(=O)(=O)c2ccc(Cl)cc2)Oc2ccc(NS(=O)(=O)c3ccc(Cl)cc3)cc2CC1=O	none
COc1ccc(S(=O)(=O)Nc2ccc3c(c2)C(=O)N([C@@H](C)CO)C[C@H](C)[C@@H](CN(C)Cc2ccc4c(c2)OCO4)OCCCC[C@@H](C)O3)cc1	none
O=C1Nc2ccccc2N(C(=O)c2ccc3ccccc3c2)C1c1nc2ccccc2[nH]1 (centres undefined)	SIRT5 inh 16
COc1cc(CN2C[C@@H]3N[C@H](C2)C3c2ccc(-c3cccc(OC)c3)cc2)cc(OC)c1 (some centres undefined)	AF4-AF9 inh 26!
CC(C)(C)OC(=O)C[C@H]1C/C=C\C[C@H](CC(=O)N[C@H](CO)Cc2ccccc2)C(=O)N[C@H](Cc2ccccc2)COC1=O	S100A4 inh HTS 108.4
C[C@@H]1CN([C@H](C)CO)C(=O)Cc2cc(NC(=O)Nc3ccc(F)cc3)ccc2O[C@H]1CN(C)S(=O)(=O)c1ccccc1	none
CCc1cc(/C(Cc2ccccn2)=N\O)c(O)cc1O	Ecoli rRNA inh -33 (no result: E-selectin induc)
COc1ccc(S(=O)(=O)Nc2ccc3c(c2)C(=O)N([C@@H](C)CO)C[C@@H](C)[C@@H](CN(C)S(=O)(=O)c2ccccc2)OCCCC[C@@H](C)O3)cc1	SIRT5 inh 20
CCC(=O)Nc1ccc2c(c1)OC[C@@H](C)N(C(=O)CC1CC1)C[C@H](C)[C@@H](OC)CN(C)C2=O	none
COc1ccc(S(=O)(=O)N(C)C[C@H]2OCCCC[C@H](C)Oc3ccc(NS(=O)(=O)c4ccccc4)cc3C(=O)N([C@H](C)CO)C[C@@H]2C)cc1	none (no result: E-selectin induc)
